ChEMBL document CHEMBL3763086, “Salicylanilide N-monosubstituted carbamates: Synthesis and in vitro antimicrobial activity” (2016)
In brackets after ≈: the same amount, converted by molar mass.

Legend:
Type in all cases: functional
[1] = tested on: Escherichia coli; assay: Antibacterial activity against Escherichia coli CCM 4517 after 48 hrs by microbroth dilution method; conditions: CCM 4517, 48 h
How it was run: (§1)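 Microbroth dilution modified per M07-A07 in Mueller-Hinton broth, pH 7.4 (±0.2). Inoculum in sterile water adjusted to 0.5 McFarland. MIC taken as growth reduction of at least 90% (IC90) versus control, read visually and at 540 nm after 24 and 48 h incubation in the dark.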

[2] = tested on: Candida albicans; assay: Antifungal activity against Candida albicans ATCC 44859 after 24 hrs by microbroth dilution method; conditions: ATCC 44859, 24 h
[3] = tested on: Pichia kudriavzevii; assay: Antifungal activity against Candida krusei E28 after 24 hrs by microbroth dilution method; conditions: E28, 24 h
[4] = tested on: Trichosporon asahii; assay: Antifungal activity against Trichosporon asahii 1188 after 24 hrs by microbroth dilution method; conditions: Trichosporon asahii, 1188, 24 h
[5] = tested on: Staphylococcus aureus; assay: Antibacterial activity against Staphylococcus aureus CCM 4516/08 after 48 hrs by microbroth dilution method; conditions: CCM 4516/08, 48 h
How it was run: (§2)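 Microdilution broth method modified after M07-A07 in Mueller-Hinton broth adjusted to pH 7.4 (±0.2). Inoculum prepared in sterile water to 0.5 McFarland (1.5 × 10^8 CFU/mL). MIC taken as growth reduction versus control (IC95 per table header), read visually and spectrophotometrically at 540 nm after 24 and 48 h incubation in the dark.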

[6] = tested on: Escherichia coli; assay: Antibacterial activity against Escherichia coli CCM 4517 after 24 hrs by microbroth dilution method; conditions: CCM 4517, 24 h; how it was run: as §1
[7] = tested on: Enterococcus sp.; assay: Antibacterial activity against Enterococcus sp. J 14365/08 after 48 hrs by microbroth dilution method; conditions: J 14365/08, 48 h; how it was run: as §1
[8] = tested on: Nakaseomyces glabratus; assay: Antifungal activity against Candida glabrata 20/I after 48 hrs by microbroth dilution method
[9] = tested on: Klebsiella pneumoniae; assay: Antibacterial activity against Klebsiella pneumoniae D 11750/08 after 48 hrs by microbroth dilution method; conditions: D 11750/08, 48 h; how it was run: as §1
[10] = tested on: Trichosporon asahii; assay: Antifungal activity against Trichosporon asahii 1188 after 48 hrs by microbroth dilution method; conditions: Trichosporon asahii, 1188, 48 h
[11] = tested on: Trichophyton mentagrophytes; assay: Antifungal activity against Trichophyton mentagrophytes 445 after 72 hrs by microbroth dilution method; conditions: Trichophyton mentagrophytes, 445, 72 h
[12] = tested on: Nakaseomyces glabratus; assay: Antifungal activity against Candida glabrata 20/I after 24 hrs by microbroth dilution method
[13] = tested on: Candida albicans; assay: Antifungal activity against Candida albicans ATCC 44859 after 48 hrs by microbroth dilution method; conditions: ATCC 44859, 48 h
[14] = tested on: Pichia kudriavzevii; assay: Antifungal activity against Candida krusei E28 after 48 hrs by microbroth dilution method; conditions: E28, 48 h
[15] = tested on: Klebsiella pneumoniae; assay: Antibacterial activity against Klebsiella pneumoniae D 11750/08 after 24 hrs by microbroth dilution method; conditions: D 11750/08, 24 h; how it was run: as §1
[16] = tested on: Candida tropicalis; assay: Antifungal activity against Candida tropicalis 156 after 48 hrs by microbroth dilution method; conditions: Candida tropicalis, 156, 48 h
[17] = tested on: Staphylococcus epidermidis; assay: Antibacterial activity against Staphylococcus epidermidis H 6966/08 after 48 hrs by microbroth dilution method; conditions: H 6966/08, 48 h; how it was run: as §1
[18] = tested on: Enterococcus sp.; assay: Antibacterial activity against Enterococcus sp. J 14365/08 after 24 hrs by microbroth dilution method; conditions: J 14365/08, 24 h; how it was run: as §1
[19] = tested on: Klebsiella pneumoniae; assay: Antibacterial activity against ESBL-positive Klebsiella pneumoniae J 14368/08 after 48 hrs by microbroth dilution method; conditions: J 14368/08, 48 h; how it was run: as §1
[20] = tested on: Staphylococcus epidermidis; assay: Antibacterial activity against Staphylococcus epidermidis H 6966/08 after 24 hrs by microbroth dilution method; conditions: H 6966/08, 24 h; how it was run: as §1
[21] = tested on: Staphylococcus aureus; assay: Antibacterial activity against methicillin-resistant Staphylococcus aureus H 5996/08 after 24 hrs by microbroth dilution method; conditions: H 5996/08, 24 h; how it was run: as §2
[22] = tested on: Lichtheimia corymbifera; assay: Antifungal activity against Absidia corymbifera 272 after 24 hrs by microbroth dilution method; conditions: Lichtheimia corymbifera, 272, 24 h
[23] = tested on: Candida tropicalis; assay: Antifungal activity against Candida tropicalis 156 after 24 hrs by microbroth dilution method; conditions: Candida tropicalis, 156, 24 h
[24] = tested on: Staphylococcus aureus; assay: Antibacterial activity against methicillin-resistant Staphylococcus aureus H 5996/08 after 48 hrs by microbroth dilution method; conditions: H 5996/08, 48 h; how it was run: as §2
[25] = tested on: Lichtheimia corymbifera; assay: Antifungal activity against Absidia corymbifera 272 after 48 hrs by microbroth dilution method; conditions: Lichtheimia corymbifera, 272, 48 h
[26] = tested on: Trichophyton mentagrophytes; assay: Antifungal activity against Trichophyton mentagrophytes 445 after 120 hrs by microbroth dilution method; conditions: Trichophyton mentagrophytes, 445, 120 h
[27] = tested on: Staphylococcus aureus; assay: Antibacterial activity against Staphylococcus aureus CCM 4516/08 after 24 hrs by microbroth dilution method; conditions: CCM 4516/08, 24 h; how it was run: as §1
[28] = tested on: Klebsiella pneumoniae; assay: Antibacterial activity against ESBL-positive Klebsiella pneumoniae J 14368/08 after 24 hrs by microbroth dilution method; conditions: J 14368/08, 24 h; how it was run: as §1

Structure (SMILES) | MIC [1] [µM] | MIC [2] [µM] | MIC [3] [µM] | MIC [4] [µM] | MIC [5] [µM] | MIC [6] [µM] | MIC [7] [µM] | MIC [8] [µM] | MIC [9] [µM] | MIC [10] [µM] | MIC [11] [µM] | MIC [12] [µM] | MIC [13] [µM] | MIC [14] [µM] | MIC [15] [µM] | MIC [16] [µM] | MIC [17] [µM] | MIC [18] [µM] | MIC [19] [µM] | MIC [20] [µM] | also measured
O=C(Nc1ccccc1)Oc1ccc(Cl)cc1C(=O)Nc1ccc(Cl)cc1 | 500 (≈ 201 µg/mL) | > 125 | 62.5 (≈ 25.1 µg/mL) | 62.5 (≈ 25.1 µg/mL) | 31.2 (≈ 12.5 µg/mL) | 500 (≈ 201 µg/mL) | 500 (≈ 201 µg/mL) | > 125 | 500 (≈ 201 µg/mL) | 62.5 (≈ 25.1 µg/mL) | 1.95 (≈ 0.782 µg/mL) | > 125 | > 125 | 62.5 (≈ 25.1 µg/mL) | 500 (≈ 201 µg/mL) | > 125 | 31.2 (≈ 12.5 µg/mL) | 500 (≈ 201 µg/mL) | 62.5 (≈ 25.1 µg/mL) | 31.2 (≈ 12.5 µg/mL) | MIC [21]: 31.2 µM (≈ 12.5 µg/mL); MIC [22]: > 125 µM; MIC [23]: > 125 µM; MIC [24]: 31.2 µM (≈ 12.5 µg/mL); MIC [25]: > 125 µM; MIC [26]: 1.95 µM (≈ 0.782 µg/mL); MIC [27]: 31.2 µM (≈ 12.5 µg/mL); MIC [28]: 62.5 µM (≈ 25.1 µg/mL)
O=C(NC12CC3CC(CC(C3)C1)C2)Oc1ccc(Cl)cc1C(=O)Nc1ccc(Cl)cc1 | > 250 | > 250 | 125 (≈ 57.4 µg/mL) | 31.2 (≈ 14.4 µg/mL) | 15.6 (≈ 7.18 µg/mL) | > 250 | 250 (≈ 115 µg/mL) | > 250 | > 250 | 31.2 (≈ 14.4 µg/mL) | 3.9 (≈ 1.79 µg/mL) | > 250 | > 250 | 125 (≈ 57.4 µg/mL) | > 250 | 250 (≈ 115 µg/mL) | 3.9 (≈ 1.79 µg/mL) | 250 (≈ 115 µg/mL) | 62.5 (≈ 28.7 µg/mL) | 3.9 (≈ 1.79 µg/mL) | MIC [21]: 3.9 µM (≈ 1.79 µg/mL); MIC [22]: > 250 µM; MIC [23]: 250 µM (≈ 115 µg/mL); MIC [24]: 31.2 µM (≈ 14.4 µg/mL); MIC [25]: > 250 µM; MIC [26]: 3.9 µM (≈ 1.79 µg/mL); MIC [27]: 3.9 µM (≈ 1.79 µg/mL); MIC [28]: 62.5 µM (≈ 28.7 µg/mL)
O=C(NCCc1ccccc1)Oc1ccc(Cl)cc1C(=O)Nc1ccc(Cl)cc1 | 500 (≈ 215 µg/mL) | > 500 | > 500 | > 500 | 15.6 (≈ 6.71 µg/mL) | 125 (≈ 53.7 µg/mL) | 500 (≈ 215 µg/mL) | > 500 | 500 (≈ 215 µg/mL) | > 500 | 1.95 (≈ 0.837 µg/mL) | > 500 | > 500 | > 500 | 500 (≈ 215 µg/mL) | > 500 | 15.6 (≈ 6.71 µg/mL) | 500 (≈ 215 µg/mL) | 31.2 (≈ 13.4 µg/mL) | 3.9 (≈ 1.67 µg/mL) | MIC [21]: 3.9 µM (≈ 1.67 µg/mL); MIC [22]: > 500 µM; MIC [23]: > 500 µM; MIC [24]: 15.6 µM (≈ 6.71 µg/mL); MIC [25]: > 500 µM; MIC [26]: 1.95 µM (≈ 0.837 µg/mL); MIC [27]: 3.9 µM (≈ 1.67 µg/mL); MIC [28]: 31.2 µM (≈ 13.4 µg/mL)
O=C(Nc1ccccc1)Oc1ccccc1C(=O)Nc1ccccc1 | > 500 | > 500 | > 500 | > 500 | 500 (≈ 166 µg/mL) | > 500 | > 500 | > 500 | > 500 | > 500 | 125 (≈ 41.5 µg/mL) | > 500 | > 500 | > 500 | > 500 | > 500 | 500 (≈ 166 µg/mL) | > 500 | > 500 | 500 (≈ 166 µg/mL) | MIC [21]: 500 µM (≈ 166 µg/mL); MIC [22]: > 500 µM; MIC [23]: > 500 µM; MIC [24]: 500 µM (≈ 166 µg/mL); MIC [25]: > 500 µM; MIC [26]: 125 µM (≈ 41.5 µg/mL); MIC [27]: 500 µM (≈ 166 µg/mL); MIC [28]: > 500 µM
O=C(NC1CCCCC1)Oc1ccc(Cl)cc1C(=O)Nc1ccc(F)cc1 | > 125 | > 125 | > 125 | 62.5 (≈ 24.4 µg/mL) | 15.6 (≈ 6.1 µg/mL) | > 125 | > 125 | > 125 | > 125 | > 125 | 1.95 (≈ 0.762 µg/mL) | 125 (≈ 48.9 µg/mL) | > 125 | > 125 | > 125 | > 125 | 7.81 (≈ 3.05 µg/mL) | > 125 | 62.5 (≈ 24.4 µg/mL) | 7.81 (≈ 3.05 µg/mL) | MIC [21]: 31.2 µM (≈ 12.2 µg/mL); MIC [22]: 125 µM (≈ 48.9 µg/mL); MIC [23]: > 125 µM; MIC [24]: 31.2 µM (≈ 12.2 µg/mL); MIC [25]: > 125 µM; MIC [26]: 1.95 µM (≈ 0.762 µg/mL); MIC [27]: 15.6 µM (≈ 6.1 µg/mL); MIC [28]: 62.5 µM (≈ 24.4 µg/mL)
